Measurements taken from PMC7931646 (The Journal of Experimental Medicine, 2021).

Assays:
[1] = tested on: Pig-a mutant RBCs and RETs; assay: GLP 28-d in vivo Pig-a gene mutation study in rats; design: species or system rat; conditions: 28 d, 6, 20, 60 mg/kg/d (males), 3, 10, 30 mg/kg/d (females)
How it was run: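 GLP study in male and female Sprague-Dawley rats, n = 5 per dose per sex. Test compound in 15% Labrasol:85% water was given by oral gavage for 28 d at 0, 6, 20 or 60 mg/kg/d (males) or 0, 3, 10 or 30 mg/kg/d (females). Peripheral blood was then analysed by flow cytometry for % reticulocytes, mutant-phenotype RBC frequency and mutant-phenotype RET frequency.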

CYP450 1A2 = target: T1, CYP450 1A2 (Homo sapiens, UniProt P05177); assay: CYP450 inhibition, recombinant isoform; format: in vitro ADME
T1 sequence (P05177 1-516): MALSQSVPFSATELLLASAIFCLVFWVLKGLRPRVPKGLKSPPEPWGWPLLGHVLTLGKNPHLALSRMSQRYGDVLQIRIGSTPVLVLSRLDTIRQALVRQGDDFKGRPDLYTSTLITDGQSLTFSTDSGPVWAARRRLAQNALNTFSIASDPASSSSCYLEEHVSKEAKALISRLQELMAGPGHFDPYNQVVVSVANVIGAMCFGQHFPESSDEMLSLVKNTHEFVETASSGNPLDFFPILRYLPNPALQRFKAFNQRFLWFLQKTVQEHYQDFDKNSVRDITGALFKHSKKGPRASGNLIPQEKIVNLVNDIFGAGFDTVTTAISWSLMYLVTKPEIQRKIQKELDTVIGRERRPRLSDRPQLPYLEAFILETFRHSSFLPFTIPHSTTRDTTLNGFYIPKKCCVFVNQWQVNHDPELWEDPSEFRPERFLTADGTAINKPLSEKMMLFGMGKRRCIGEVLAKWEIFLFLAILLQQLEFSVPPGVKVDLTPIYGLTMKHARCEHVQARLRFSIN
How it was run: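 Recombinant human CYP450 isoforms were incubated with isoform-specific probe substrates; for CYP3A4 these were midazolam and testosterone. Inhibition was quantified by LC-MS/MS analysis of probe-substrate turnover.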

[2] = Kinetic aqueous solubility, PBS pH 7.4; format: physicochemical; conditions: PBS buffer, pH 7.4, aqueous buffer, kinetic from dmso stock
How it was run: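 Kinetic solubility in PBS at pH 7.4, read by UV/Vis absorbance and reported in micromolar.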

## COc1nc(-c2cc(C)c(N[C@@H](C)c3cc(F)cc(F)c3)nn2)ccc1-n1cnc(C)c1 [Compound 2, (S)-N-(1-(3,5-difluorophenyl)ethyl)-6-(6-methoxy-5-(4-methyl-1H-imidazol-1-yl)pyridin-2-yl)-4-methylpyridazin-3-amine]
[1]
  in vivo mutagenicity (Pig-a mutant RBCs and RETs): negative
CYP450 1A2
  IC50: 12 µM
[2]
  solubility kinetic: < 1.3 µM
